Experimental data from ChEMBL document CHEMBL3872285, “Discovery of a Potent, Selective, and Orally Available PI3Kδ Inhibitor for the Treatment of Inflammatory Diseases” (ACS Med Chem Lett, 2017).

Assays:
[1] = AUC in Wistar rat at 1 mg/kg, iv; assay type: ADME, organism-based; details: in vivo
In short: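 Wistar rats received a single 1 mg/kg intravenous dose. Plasma samples were collected and AUC was calculated from them, along with half-life, clearance and steady-state volume of distribution. Values are means of two animals (n=2).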

[2] = biological target: PI3-kinase p110-alpha/p85-alpha (Homo sapiens, UniProt P42336); test: Inhibition of full length recombinant human N-terminal His6-tagged PI3K p110alpha/human p85alpha expressed in baculovirus infected Sf21 insect cells using PIP2 as substrate preincubated for 30 mins followed by substrate addition by HTRF assay
In short: (§1)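 Recombinant human class I PI3K isoform, HTRF readout. ATP held at the Km of the enzyme. Compound preincubated with enzyme for 30 min. PIP3 product detected by its displacement of biotin-PIP3 from an energy-transfer complex.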

[3] = Oral bioavailability in Wistar rat at 1 mg/kg administered via gavage; assay type: ADME, organism-based; details: in vivo
[4] = Clearance in Wistar rat at 1 mg/kg, iv; details: in vivo
[5] = Drug metabolism in human liver microsomes assessed as disappearance of parent compound at 5 uM after 30 mins in presence of NADPH by UPLC-MS/MS analysis
[6] = Drug metabolism in rat liver microsomes assessed as disappearance of parent compound at 5 uM after 30 mins in presence of NADPH by UPLC-MS/MS analysis
[7] = biological target: PI3-kinase p110-delta/p85-alpha (Homo sapiens, UniProt O00329); test: Inhibition of full length recombinant human N-terminal His6-tagged PI3K p110delta/human p85alpha expressed in baculovirus infected sf21 cells using PIP2 as substrate preincubated for 30 mins followed by substrate addition by HTRF assay
Sequence of PI3-kinase p110-delta/p85-alpha (P27986 whole entry): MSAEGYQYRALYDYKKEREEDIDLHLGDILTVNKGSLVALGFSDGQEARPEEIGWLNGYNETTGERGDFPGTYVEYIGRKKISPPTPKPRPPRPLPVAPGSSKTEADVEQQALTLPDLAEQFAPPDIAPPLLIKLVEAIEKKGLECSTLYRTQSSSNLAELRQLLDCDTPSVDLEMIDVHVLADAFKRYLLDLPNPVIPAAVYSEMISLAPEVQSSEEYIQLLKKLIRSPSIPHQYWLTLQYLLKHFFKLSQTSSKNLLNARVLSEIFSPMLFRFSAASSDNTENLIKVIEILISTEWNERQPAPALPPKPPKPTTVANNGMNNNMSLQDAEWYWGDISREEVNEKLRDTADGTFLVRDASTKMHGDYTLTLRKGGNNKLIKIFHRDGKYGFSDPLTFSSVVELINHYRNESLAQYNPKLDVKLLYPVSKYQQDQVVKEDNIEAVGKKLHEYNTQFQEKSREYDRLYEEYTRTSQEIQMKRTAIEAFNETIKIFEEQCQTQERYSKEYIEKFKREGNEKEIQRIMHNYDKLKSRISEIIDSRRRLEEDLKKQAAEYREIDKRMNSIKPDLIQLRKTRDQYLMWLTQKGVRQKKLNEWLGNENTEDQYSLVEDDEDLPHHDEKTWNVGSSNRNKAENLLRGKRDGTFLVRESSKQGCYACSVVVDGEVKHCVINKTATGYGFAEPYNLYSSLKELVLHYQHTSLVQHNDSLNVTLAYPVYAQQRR
Sequence of PI3-kinase p110-delta/p85-alpha (O00329 whole entry): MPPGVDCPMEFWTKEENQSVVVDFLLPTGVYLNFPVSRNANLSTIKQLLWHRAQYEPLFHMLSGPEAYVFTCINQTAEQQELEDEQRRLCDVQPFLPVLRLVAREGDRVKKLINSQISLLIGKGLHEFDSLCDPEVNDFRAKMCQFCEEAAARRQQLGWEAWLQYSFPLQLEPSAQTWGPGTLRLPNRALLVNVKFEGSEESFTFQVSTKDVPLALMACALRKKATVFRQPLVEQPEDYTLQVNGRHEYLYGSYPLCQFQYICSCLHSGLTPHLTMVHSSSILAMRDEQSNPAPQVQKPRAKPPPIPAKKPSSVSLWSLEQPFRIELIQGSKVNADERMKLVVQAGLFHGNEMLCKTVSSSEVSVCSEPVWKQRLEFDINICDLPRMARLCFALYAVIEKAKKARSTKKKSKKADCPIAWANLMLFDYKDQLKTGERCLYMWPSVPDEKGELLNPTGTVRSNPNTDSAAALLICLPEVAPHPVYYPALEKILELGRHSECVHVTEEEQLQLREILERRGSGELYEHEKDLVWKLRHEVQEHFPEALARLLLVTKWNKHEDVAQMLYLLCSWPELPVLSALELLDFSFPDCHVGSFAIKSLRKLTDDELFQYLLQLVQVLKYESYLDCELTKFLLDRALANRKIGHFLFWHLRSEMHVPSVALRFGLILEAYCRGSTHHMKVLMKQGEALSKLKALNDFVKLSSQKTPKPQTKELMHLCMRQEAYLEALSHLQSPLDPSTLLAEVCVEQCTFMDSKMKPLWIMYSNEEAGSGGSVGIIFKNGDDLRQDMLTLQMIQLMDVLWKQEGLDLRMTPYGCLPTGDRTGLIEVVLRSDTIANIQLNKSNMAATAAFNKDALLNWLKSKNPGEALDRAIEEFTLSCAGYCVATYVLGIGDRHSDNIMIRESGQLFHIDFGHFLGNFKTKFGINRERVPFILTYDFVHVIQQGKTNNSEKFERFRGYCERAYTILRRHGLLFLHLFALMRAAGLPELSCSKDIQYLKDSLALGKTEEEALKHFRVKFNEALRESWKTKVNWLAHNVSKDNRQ

[8] = Half life in Wistar rat at 1 mg/kg, iv; assay type: ADME, organism-based; details: in vivo
[9] = biological target: PI3K p110 beta/p85 alpha (Homo sapiens, UniProt P42338); test: Inhibition of full length recombinant human N-terminal […]-tagged PI3K p110beta/full length human p85alpha expressed in baculovirus infected Sf21 insect cells using PIP2 as substrate preincubated for 30 mins followed by substrate addition by HTRF assay; in short: as §1
Sequence of PI3K p110 beta/p85 alpha (P27986 whole entry): as the sequence (P27986 whole entry) above
Sequence of PI3K p110 beta/p85 alpha (P42338 whole entry): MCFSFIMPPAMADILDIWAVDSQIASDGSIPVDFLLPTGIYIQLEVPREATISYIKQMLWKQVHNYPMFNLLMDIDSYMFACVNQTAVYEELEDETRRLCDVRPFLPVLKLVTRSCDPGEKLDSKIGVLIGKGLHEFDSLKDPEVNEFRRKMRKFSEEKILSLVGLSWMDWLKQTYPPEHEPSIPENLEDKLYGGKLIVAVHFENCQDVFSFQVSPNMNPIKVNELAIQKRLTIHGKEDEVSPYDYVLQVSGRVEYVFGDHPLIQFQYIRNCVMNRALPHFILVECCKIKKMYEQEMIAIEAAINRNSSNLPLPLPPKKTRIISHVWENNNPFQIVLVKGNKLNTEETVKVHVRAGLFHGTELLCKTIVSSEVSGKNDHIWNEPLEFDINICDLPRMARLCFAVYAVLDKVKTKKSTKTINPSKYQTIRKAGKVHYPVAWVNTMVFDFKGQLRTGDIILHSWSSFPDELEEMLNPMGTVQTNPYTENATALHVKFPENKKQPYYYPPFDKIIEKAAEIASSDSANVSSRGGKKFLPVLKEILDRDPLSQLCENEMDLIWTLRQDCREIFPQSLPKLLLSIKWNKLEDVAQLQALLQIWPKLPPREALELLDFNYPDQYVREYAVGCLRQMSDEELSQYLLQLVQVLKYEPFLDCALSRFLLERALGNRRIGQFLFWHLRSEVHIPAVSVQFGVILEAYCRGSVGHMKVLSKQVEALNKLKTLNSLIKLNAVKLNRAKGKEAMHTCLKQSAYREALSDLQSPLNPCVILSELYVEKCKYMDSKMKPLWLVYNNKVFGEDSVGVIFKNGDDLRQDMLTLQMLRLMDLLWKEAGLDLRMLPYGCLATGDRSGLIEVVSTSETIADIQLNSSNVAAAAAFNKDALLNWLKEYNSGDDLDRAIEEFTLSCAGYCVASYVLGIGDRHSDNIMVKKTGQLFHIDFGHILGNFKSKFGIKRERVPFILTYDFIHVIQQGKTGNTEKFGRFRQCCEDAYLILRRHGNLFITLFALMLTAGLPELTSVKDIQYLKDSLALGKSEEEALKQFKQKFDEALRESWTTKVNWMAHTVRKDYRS

[10] = Protein binding in mouse plasma at 1uM by LC-MS/MS analysis; assay type: ADME, cell-free; details: read-out: PPB
[11] = Protein binding in rat plasma at 1 uM by LC-MS/MS analysis; assay type: ADME, cell-free; details: read-out: PPB
[12] = Protein binding in dog plasma at 1 uM by LC-MS/MS analysis; assay type: ADME, cell-free, Canis lupus familiaris; details: read-out: PPB
[13] = Protein binding in human plasma at 1 uM by LC-MS/MS analysis; assay type: ADME, cell-free; details: read-out: PPB
In short: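 Binding measured by equilibrium dialysis at 37 °C, compound at 1 µM in human plasma; percent bound reported as mean.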

[14] = tested on: Rattus norvegicus; test: In vivo inhibition of PI3Kdelta in Wistar rat assessed as reduction in ConA-induced increase in plasma IL2 production administered through oral gavage 1 hr prior to ConA measured 90 mins post ConA challenge by ELISA; assay type: functional; details: read-out: ID50 (the source's name)
[15] = tested on: Rattus norvegicus; test: Anti-inflammatory activity in Brown Norway rat assessed as reduction in OVA-induced eosinophil infilteration to bronchoalveolar lavage administered orally bid 1 hr prior to OVA challenge on day 14 and 6 hrs post OVA challenge on day 21 measured 24 hrs post last OVA challenge by microscopic method; assay type: functional
[16] = Half life in Beagle dog at 1 mg/kg, iv through bolus administration; assay type: ADME, organism-based, Canis lupus familiaris; details: in vivo
[17] = AUC in Beagle dog at 1 mg/kg, iv through bolus administration; assay type: ADME, organism-based, Canis lupus familiaris; details: in vivo
[18] = Clearance in Beagle dog at 1 mg/kg, iv through bolus administration; details: in vivo
[19] = Apparent volume of distribution in Beagle dog at 1 mg/kg, iv through bolus administration; assay type: ADME, organism-based, Canis lupus familiaris; details: in vivo, read-out: Vz
[20] = Oral bioavailability in Beagle dog at 1 mg/kg administered via gavage; assay type: ADME, organism-based, Canis lupus familiaris; details: in vivo
[21] = Apparent permeability of compound at 20 uM after 5 hrs by PAMPA; assay type: ADME
[22] = Stability in human plasma at 5 uM up to 24 hrs by UPLC-MS/MS analysis; assay type: ADME, cell-free; details: read-out: Stability
In short: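 Compound incubated at 2 µg/ml in plasma (sodium heparin anticoagulant) at 37 °C for 24 h; percent remaining reported.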

[23] = biological target: T1, Cytochrome P450 1A2 (Homo sapiens, UniProt P05177); test: Inhibition of CYP1A2 in human liver microsomes assessed as reduction in Ethoxyresorufin O-deethylation at 1 to 25 uM by UPLC-MS/MS analysis; assay type: ADME
T1 sequence (P05177 whole entry): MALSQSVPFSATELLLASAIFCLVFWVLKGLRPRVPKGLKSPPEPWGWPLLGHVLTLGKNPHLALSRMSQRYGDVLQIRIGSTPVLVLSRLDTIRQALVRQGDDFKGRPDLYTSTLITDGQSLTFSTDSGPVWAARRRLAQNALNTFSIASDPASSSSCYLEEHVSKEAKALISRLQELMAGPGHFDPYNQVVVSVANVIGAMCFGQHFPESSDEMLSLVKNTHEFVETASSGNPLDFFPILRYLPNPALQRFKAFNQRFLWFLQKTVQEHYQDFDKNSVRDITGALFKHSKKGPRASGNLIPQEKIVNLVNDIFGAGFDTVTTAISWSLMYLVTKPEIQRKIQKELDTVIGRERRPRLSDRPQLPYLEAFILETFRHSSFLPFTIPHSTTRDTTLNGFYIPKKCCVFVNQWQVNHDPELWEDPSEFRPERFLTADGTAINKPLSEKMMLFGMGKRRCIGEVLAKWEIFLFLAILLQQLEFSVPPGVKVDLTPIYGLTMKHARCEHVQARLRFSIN

[24] = biological target: Cytochrome P450 2C9 (Homo sapiens, UniProt P11712); test: Inhibition of CYP2C9 in human liver microsomes assessed as reduction in diclofenac 4-hydroxylation at 1 to 25 uM by UPLC-MS/MS analysis; assay type: ADME
Sequence of Cytochrome P450 2C9 (P11712 whole entry): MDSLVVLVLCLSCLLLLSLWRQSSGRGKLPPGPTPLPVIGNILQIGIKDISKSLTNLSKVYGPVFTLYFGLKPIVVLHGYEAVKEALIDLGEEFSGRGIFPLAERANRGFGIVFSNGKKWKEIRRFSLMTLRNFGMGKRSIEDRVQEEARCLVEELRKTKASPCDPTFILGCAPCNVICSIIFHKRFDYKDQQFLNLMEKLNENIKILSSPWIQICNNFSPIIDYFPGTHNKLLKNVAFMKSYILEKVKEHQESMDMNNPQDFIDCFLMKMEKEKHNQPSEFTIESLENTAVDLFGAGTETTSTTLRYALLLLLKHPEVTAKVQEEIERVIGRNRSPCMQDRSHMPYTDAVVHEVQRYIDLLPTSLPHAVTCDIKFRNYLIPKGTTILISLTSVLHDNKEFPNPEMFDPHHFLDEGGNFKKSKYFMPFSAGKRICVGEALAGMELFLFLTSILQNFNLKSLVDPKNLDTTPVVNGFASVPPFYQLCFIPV

[25] = biological target: Cytochrome P450 2C19 (Homo sapiens, UniProt P33261); test: Inhibition of CYP2C19 in human liver microsomes assessed as reduction in S-mephenytoin-4-hydroxylation at 1 to 25 uM by UPLC-MS/MS analysis; assay type: ADME
Sequence of Cytochrome P450 2C19 (P33261 whole entry): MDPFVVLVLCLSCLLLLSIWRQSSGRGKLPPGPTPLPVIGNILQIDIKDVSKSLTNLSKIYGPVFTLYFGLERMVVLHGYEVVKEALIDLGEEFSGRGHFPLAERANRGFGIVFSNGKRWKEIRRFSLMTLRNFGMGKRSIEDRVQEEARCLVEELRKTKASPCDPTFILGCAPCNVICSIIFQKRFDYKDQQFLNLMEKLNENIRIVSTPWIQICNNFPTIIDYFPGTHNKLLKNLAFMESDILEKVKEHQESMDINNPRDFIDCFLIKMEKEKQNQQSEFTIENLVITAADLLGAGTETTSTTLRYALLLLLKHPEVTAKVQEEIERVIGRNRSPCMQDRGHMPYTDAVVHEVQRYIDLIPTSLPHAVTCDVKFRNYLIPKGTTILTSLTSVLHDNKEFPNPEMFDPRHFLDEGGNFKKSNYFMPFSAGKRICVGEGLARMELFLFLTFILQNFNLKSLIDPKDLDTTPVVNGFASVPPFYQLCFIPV

[26] = biological target: Cytochrome P450 2D6 (Homo sapiens, UniProt P10635); test: Inhibition of CYP2D6 in human liver microsomes assessed as reduction in dextromethorphan O-demethylation at 1 to 25 uM by UPLC-MS/MS analysis; assay type: ADME
Sequence of Cytochrome P450 2D6 (P10635 whole entry): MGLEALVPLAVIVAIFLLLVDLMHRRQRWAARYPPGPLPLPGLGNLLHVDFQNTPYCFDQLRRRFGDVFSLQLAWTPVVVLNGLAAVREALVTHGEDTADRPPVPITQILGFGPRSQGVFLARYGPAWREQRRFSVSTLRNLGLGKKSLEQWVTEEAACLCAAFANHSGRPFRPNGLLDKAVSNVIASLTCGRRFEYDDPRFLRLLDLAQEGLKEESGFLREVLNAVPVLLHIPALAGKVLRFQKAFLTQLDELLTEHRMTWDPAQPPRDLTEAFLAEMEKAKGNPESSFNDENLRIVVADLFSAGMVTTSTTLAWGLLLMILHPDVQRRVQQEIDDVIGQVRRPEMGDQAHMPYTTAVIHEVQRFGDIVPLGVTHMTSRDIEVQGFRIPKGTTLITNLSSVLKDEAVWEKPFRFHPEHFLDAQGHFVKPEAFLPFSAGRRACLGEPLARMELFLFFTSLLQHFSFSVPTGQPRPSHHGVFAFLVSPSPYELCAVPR

[27] = biological target: Cytochrome P450 3A4 (Homo sapiens, UniProt P08684); test: Inhibition of CYP3A4 in human liver microsomes assessed as reduction in testosterone 6beta-hydroxylation at 1 to 25 uM by UPLC-MS/MS analysis; assay type: ADME
Sequence of Cytochrome P450 3A4 (P08684 whole entry): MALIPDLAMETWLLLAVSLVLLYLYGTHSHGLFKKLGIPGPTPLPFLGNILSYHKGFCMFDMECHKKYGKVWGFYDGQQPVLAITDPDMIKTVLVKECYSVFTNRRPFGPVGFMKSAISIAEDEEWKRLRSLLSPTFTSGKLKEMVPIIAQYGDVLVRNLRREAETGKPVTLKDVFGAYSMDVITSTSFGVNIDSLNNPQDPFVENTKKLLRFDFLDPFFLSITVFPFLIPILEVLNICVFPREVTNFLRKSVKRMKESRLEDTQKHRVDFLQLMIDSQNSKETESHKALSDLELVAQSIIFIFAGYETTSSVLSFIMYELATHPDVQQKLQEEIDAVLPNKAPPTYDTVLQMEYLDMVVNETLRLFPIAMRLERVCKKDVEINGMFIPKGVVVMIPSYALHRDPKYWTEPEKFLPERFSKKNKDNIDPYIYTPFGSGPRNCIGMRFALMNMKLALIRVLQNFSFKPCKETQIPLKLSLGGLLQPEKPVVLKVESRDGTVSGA

[28] = Apparent volume of distribution in Wistar rat at 1 mg/kg, iv; assay type: ADME, organism-based; details: in vivo, read-out: Vz

- AUC [1]: 1730 ng·h/mL
- IC50 [2]: 8.2 µM
- bioavailability [3]: 101%
- clearance [4]: 9.6 mL/min/kg
- metabolised at 0.5 h, 5 µM [5]: 16%
- metabolised at 0.5 h, 5 µM [6]: 20%
- IC50 [7]: 0.0026 µM
- half-life [8]: 3.1 h
- IC50 [9]: 0.094 µM
- fraction unbound at 1 µM [10]: 0.35 to 0.4
- fraction unbound at 1 µM [11]: 0.35 to 0.4
- fraction unbound at 1 µM [12]: 0.35 to 0.4
- fraction unbound at 1 µM [13]: 0.046 to 0.05
- half-life [16]: 10.2 h
- AUC [17]: 9440 ng·h/mL
- clearance [18]: 1.4 mL/min/kg
- Vd [19]: 1.2 L/kg
- bioavailability [20]: 98%
- Papp at 5 h, 20 µM [21]: 2.8 ×10⁻⁶ cm/s
- remaining at 24 h, 5 µM [22]: 100%
- IC50 [23]: > 25 µM
- IC50 [24]: > 25 µM
- IC50 [25]: > 25 µM
- IC50 [26]: > 25 µM
- IC50 [27]: > 25 µM
- Vd [28]: 2.6 L/kg
Compound: C[C@H](Nc1ncnc(N)c1C#N)c1nn2ccc(C#N)c2c(=O)n1-c1ccccc1
- ED50 [14]: 0.13 mg/kg
- Activity [15]: Dose-dependent effect
- ED50 ([15]; po, read-out: ID50 (the source's name)): 0.16 mg/kg
